“Also recorded” adds a separate entry of the source. Like-named read-outs stand apart in the source and are kept apart here.

One assay deals with rSULT1A1-PAP complex (Rattus norvegicus, UniProt P17988). The experiment in a line: Kd of OHPCBs with the rSULT1A1-PAP complex by displacement of ANS. It is filed as binding. The essentials:
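DTT-free recombinant rat enzyme pretreated with 1 mM GSH or GSSG for 1 h at 25 °C under argon. Enzyme at 0.34 µM in 0.25 M potassium phosphate pH 7.0, held 2 min at 37 °C under argon. ANS added (10 µM final), then 0.27 mM PAP to form the complex, then titrated with test compound in ethanol. Read at ex 380/em 465 nm. Duplicates; one-site fit corrected for non-specific ANS binding.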

In assay [1] the target is T1, rSULT1A1 (Rattus norvegicus, UniProt P17988). Description: Kd of OHPCBs with rSULT1A1 by displacement of ANS. It is filed as binding. The method, boiled down: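 Recombinant rat enzyme (E. coli-expressed, PAP-agarose purified), DTT removed by gel filtration, pretreated with 1 mM GSH or GSSG for 1 h at 25 °C under argon. Enzyme at 0.34 µM in 0.25 M potassium phosphate pH 7.0, held 2 min at 37 °C under argon. ANS added (10 µM final), then titrated with test compound in ethanol. Fluorescence ex 380/em 465 nm. Duplicates; one-site fit corrected for non-specific ANS binding.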

For assay [2], the target named is T1, rSULT1A1. Description: Sulfation of OHPCBs catalyzed by rSULT1A1. It is filed as biochemical. The conditions noted are these: standard assay conditions (reduced enzyme). The essentials: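 Rat SULT1A1 expressed in E. coli BL21(DE3) from pET-3c and purified on PAP-agarose affinity column. Reaction at 37 °C: 0.25 M potassium phosphate pH 7.0, 200 µM PAPS, 7.5 mM 2-mercaptoethanol, 10 µM test compound added in acetone (3.3% v/v final). Started with 0.75 µg enzyme, stopped with methanol after 6 min. Sulfation rate from HPLC of substrate-dependent PAP formation.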

Assay [3] has as its target T1, rSULT1A1. Description: Binding of TNP-AMP and PAP to rSULT1A1. The method, boiled down:
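Recombinant rat enzyme (expressed in E. coli BL21(DE3), purified on PAP-agarose) at 0.34 µM in potassium phosphate pH 7.0, 37 °C, in a quartz cuvette. Titrated with TNP-AMP and the fluorescence increase recorded (ex 435/em 545 nm). PAP titration then displaced TNP-AMP, and the fluorescence decrease was recorded. Kd from a single-site binding fit corrected for non-specific binding.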

The target in assay [4] is T1, rSULT1A1. As to conditions: GSSG-pretreated enzyme; cited from earlier work.
Assay [5] concerns the target T1, rSULT1A1. As to conditions: cited from earlier work; for IC50: rSULT1A1 with all cysteines in the thiol form, 2-naphthol as the substrate; for inhibitor status with rSULT1A1: standard assay conditions, reduced rSULT1A1.
[6] abbreviates: read-out: Kd values for OHPCBs with rSULT1A1, With 0.27 mM PAP, GSH, enzyme pretreated with 1 mM GSH, pH 7.0, 37 °C.
Where [7] appears, read: read-out: Kd values for OHPCBs with rSULT1A1, With 0.27 mM PAP, GSSG, enzyme pretreated with 1 mM GSSG, pH 7.0, 37 °C.
Where [8] appears, read: read-out: Kd values for OHPCBs with rSULT1A1, Without PAP, GSH, enzyme pretreated with 1 mM GSH, pH 7.0, 37 °C.
The mark [9] stands for this setting: read-out: Kd values for OHPCBs with rSULT1A1, Without PAP, GSSG, enzyme pretreated with 1 mM GSSG, pH 7.0, 37 °C.

rSULT1A1-PAP complex, sequence (P17988 whole entry, one chain of several): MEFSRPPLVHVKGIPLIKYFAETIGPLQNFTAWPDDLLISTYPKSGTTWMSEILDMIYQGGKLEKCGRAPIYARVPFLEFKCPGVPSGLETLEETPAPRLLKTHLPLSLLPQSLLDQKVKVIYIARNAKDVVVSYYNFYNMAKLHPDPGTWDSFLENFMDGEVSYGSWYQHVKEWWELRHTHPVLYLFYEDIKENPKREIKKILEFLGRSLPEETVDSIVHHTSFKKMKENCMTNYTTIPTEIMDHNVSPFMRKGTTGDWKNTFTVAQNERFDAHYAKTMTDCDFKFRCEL
T1 sequence (P17988 whole entry): as the sequence (P17988 whole entry, one chain of several) above

As for `Oc1ccc(-c2ccc(Cl)c(Cl)c2)cc1` [4’-OH PCB 12], the Kd on rSULT1A1-PAP complex (setting [6]) came out at 3.1 ± 0.01 µM; on rSULT1A1-PAP complex (setting [7]) it was 4.6 ± 1.2 µM; on rSULT1A1 [1] (setting [8]), 4 ± 0.8 µM; on rSULT1A1 [1] (setting [9]), 2.5 ± 0.7 µM. Moreover, the “substrate status with rSULT1A1” value at rSULT1A1 [2] is given as “substrates for rSULT1A1”.

As to `Nc1ncnc2c1ncn2[C@@H]1O[C@H](COP(=O)(O)O)[C@@H](OP(=O)(O)O)[C@H]1O` [PAP, Adenosine 3’,5’-diphosphate], the Kd on rSULT1A1 [3] (Kd of PAP displacing TNP-AMP bound to rSULT1A1, 0.34 µM rSULT1A1, pH 7.0, 37°C, Figure 4B) was determined as 2.6 µM.

In the case of `Oc1ccc(Cl)cc1-c1ccc(Cl)c(Cl)c1` [6’-OH PCB 35], the Kd at rSULT1A1-PAP complex (setting [6]) was 3.7 ± 0.01 µM; on rSULT1A1-PAP complex (setting [7]), 3.6 ± 1.3 µM; at rSULT1A1 [1] (setting [8]), 65 ± 32 µM; at rSULT1A1 [1] (setting [9]) it was 117 ± 36 µM. Also, the “substrate status with rSULT1A1” value on rSULT1A1 [2] was “substrates for rSULT1A1”.

For `Oc1c(Cl)cc(-c2ccc(Cl)cc2Cl)cc1Cl` [4’-OH PCB 68], the Kd on rSULT1A1-PAP complex (setting [6]) was 0.47 ± 0.02 µM; at rSULT1A1-PAP complex (setting [7]), 0.4 ± 0.04 µM; at rSULT1A1 [1] (setting [8]), 0.67 ± 0.1 µM; on rSULT1A1 [1] (setting [9]) it was 0.53 ± 0.1 µM. At rSULT1A1 [4], the “substrate status with GSSG-pretreated (oxidized) rSULT1A1” value (“substrate status with GSSG-pretreated” for short) is “non-substrates for GSSG-pretreated enzyme”. The IC50 on rSULT1A1 [5] was 0.85 µM. For the same compound, the “inhibitor status with rSULT1A1” value on rSULT1A1 [5] is given as “inhibitors of the enzyme”.

For the compound `Oc1ccc(-c2ccc(Cl)cc2Cl)cc1Cl` [4’-OH PCB 25], the “inhibitor status with rSULT1A1” value at rSULT1A1 [5] is “the weakest inhibitor”.

Regarding “2'-(or-3')-O-(trinitrophenyl)adenosine 5'-monophosphate [TNP-AMP]”, the Kd on rSULT1A1 [3] (read-out: Kd of TNP-AMP binding to rSULT1A1, 0.34 µM rSULT1A1, potassium phosphate buffer pH 7.0, 37°C, fluorescence at 545 nm) amounted to 6.5 µM.

As for `Oc1ccc(-c2ccccc2Cl)cc1Cl` [4’-OH PCB 6], the Kd worked out at 0.88 ± 0.03 µM at rSULT1A1-PAP complex (setting [6]), 0.72 ± 0.01 µM on rSULT1A1-PAP complex (setting [7]), 0.66 ± 0.2 µM on rSULT1A1 [1] (setting [8]) and 0.5 ± 0.1 µM on rSULT1A1 [1] (setting [9]). Moreover, the “substrate status with GSSG-pretreated” value on rSULT1A1 [4] was “converted from inhibitors to substrates”. In addition, the IC50 at rSULT1A1 [5] is 23 µM.

With `Oc1ccc(-c2cc(Cl)ccc2Cl)cc1` [4’-OH PCB 9], the Kd was 3.1 ± 1.5 µM at rSULT1A1-PAP complex (setting [6]), 3.3 ± 0.1 µM at rSULT1A1-PAP complex (setting [7]), 12 ± 4 µM at rSULT1A1 [1] (setting [8]) and 7.1 ± 1.3 µM on rSULT1A1 [1] (setting [9]). In addition, the “substrate status with rSULT1A1” value at rSULT1A1 [2] was “substrates for rSULT1A1”.

For `Oc1c(Cl)cc(-c2ccccc2Cl)cc1Cl` [4-OH PCB 34], the Kd is 0.49 µM at rSULT1A1-PAP complex (setting [6]), 0.54 ± 0.01 µM on rSULT1A1-PAP complex (setting [7]), 0.37 ± 0.01 µM on rSULT1A1 [1] (setting [8]) and 0.23 ± 0.01 µM at rSULT1A1 [1] (setting [9]). The “substrate status with GSSG-pretreated” value on rSULT1A1 [4] is reported as “non-substrates for GSSG-pretreated enzyme”. Further, the IC50 on rSULT1A1 [5] was 0.34 µM. Further, the “inhibitor status with rSULT1A1” value on rSULT1A1 [5] is “inhibitors of the enzyme”.

Take `Oc1ccc(-c2cc(Cl)cc(Cl)c2)cc1Cl` [4’-OH PCB 36]: the “substrate status with GSSG-pretreated” value at rSULT1A1 [4] is listed as “substrates for oxidized rSULT1A1”. In addition, the “inhibitor status with rSULT1A1” value at rSULT1A1 [5] is given as “relatively weak inhibitors”.

For the compound `Oc1ccc(-c2ccc(Cl)c(Cl)c2)cc1Cl` [4’-OH PCB 35], the Kd on rSULT1A1-PAP complex (setting [6]) stood at 1.6 ± 0.1 µM; on rSULT1A1-PAP complex (setting [7]), 1.7 ± 0.1 µM; on rSULT1A1 [1] (setting [8]), 3.6 ± 0.9 µM; at rSULT1A1 [1] (setting [9]), 1.6 ± 0.4 µM. In addition, the “substrate status with rSULT1A1” value on rSULT1A1 [2] was “substrates for rSULT1A1; also recorded: the weakest substrate”.

In the case of `Oc1ccc(-c2ccc(Cl)c(Cl)c2)c(Cl)c1` [4’-OH PCB 33], the Kd at rSULT1A1-PAP complex (setting [6]) amounted to 2 ± 0.01 µM; on rSULT1A1-PAP complex (setting [7]), 2.4 ± 0.04 µM; on rSULT1A1 [1] (setting [8]) it was 2 ± 0.1 µM; on rSULT1A1 [1] (setting [9]), 2.5 ± 0.4 µM. On rSULT1A1 [4], the “substrate status with GSSG-pretreated” value is on record as “converted from inhibitors to substrates; also recorded: substrates for oxidized rSULT1A1”. Also, at rSULT1A1 [5], the IC50 was 26 µM. Further, the “inhibitor status with rSULT1A1” value on rSULT1A1 [5] is listed as “relatively weak inhibitors”.

With `Oc1c(Cl)cc(-c2ccccc2)cc1Cl` [4-OH PCB 14], the Kd at rSULT1A1-PAP complex (setting [6]) stood at 0.4 ± 0.05 µM; at rSULT1A1-PAP complex (setting [7]), 0.29 ± 0.04 µM; at rSULT1A1 [1] (setting [8]), 0.26 ± 0.03 µM; at rSULT1A1 [1] (setting [9]), 0.22 ± 0.02 µM. The “substrate status with GSSG-pretreated” value on rSULT1A1 [4] is on record as “converted from inhibitors to substrates”. Further, the IC50 at rSULT1A1 [5] was 0.27 µM.

As usually defined, the Kd is the free concentration of one partner at which half of the binding sites on the other are occupied at equilibrium, for simple one-to-one binding. By IC50 is commonly meant the concentration at which inhibition is half-maximal.

Values taken from paper PMC3032042 (Chemico-biological interactions, 2010).
